# Like-named read-outs stand apart in the source and are kept apart here.
# Legend:
# [1] = tested on: chorea associated with Huntington's disease; settings: cited from earlier work
# [2] = Safety assessments, study AUS-SD-809-CTP-07; format: in vivo, human; settings: for Serious AEs: healthy volunteers; for Laboratory parameters, vital signs and physical examination: single or multiple doses
# Outline: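 Healthy subjects, single 15 mg dose in part 1 and single or repeated 7.5–22.5 mg doses in part 2. Adverse-event monitoring, physical examination, vital signs, standard 12-lead ECG, PHQ-9, C-SSRS and laboratory tests repeated throughout, including 72 h after each dose in part 1. For preliminary QTc assessment, triplicate digital 12-lead ECGs recorded on part 2 dosing days 1 and 4.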
# [3] = format: in vivo, human; settings: for Total (α+β)-HTBZ AUC0-t / Total (α+β)-HTBZ AUCinf / Total (α+β)-HTBZ Cmax / Total (α+β)-HTBZ T1/2 / α-HTBZ AUC0-t / α-HTBZ AUCinf / α-HTBZ Cmax / β-HTBZ AUC0-t / β-HTBZ AUCinf / β-HTBZ Cmax / β-HTBZ T1/2 / Total (α+β)-HTBZ Tmax / α-HTBZ Tmax / β-HTBZ Tmax: deutetrabenazine 15 mg single dose; for Total (α+β)-HTBZ AUC0-t / Total (α+β)-HTBZ AUCinf / Total (α+β)-HTBZ Cmax / Total (α+β)-HTBZ T1/2 / α-HTBZ AUC0-t / α-HTBZ AUCinf / α-HTBZ Cmax / β-HTBZ AUC0-t / β-HTBZ AUCinf / β-HTBZ Cmax / β-HTBZ T1/2: mean (CV%); for Total (α+β)-HTBZ Tmax / α-HTBZ Tmax / β-HTBZ Tmax: median (range); for Plasma concentrations of the parent compound: single administration of 15 mg deutetrabenazine or 25 mg tetrabenazine tablets, LLOQ 0.100 ng/mL
# Outline: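 Randomised crossover in 25 healthy subjects, five periods over 17 days, all in clinic. Single oral dose: 15 mg of each of two test-compound tablet formulations, fed or fasted, or 25 mg non-deuterated reference fasted. Fasted means an overnight fast of ≥10 h; fed means an FDA-definition high-fat (50% calories), 800–1000 calorie meal. Plasma dihydro metabolites sampled predose and over 72 h; values below LLOQ set to LLOQ where flanked by measurable ones. Non-compartmental AUC and Cmax; ANOVA on ln values (subject, period, treatment); back-transformed geometric mean ratios with 90% CI.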
# [4] = Study AUS-SD-809-CTP-07 part 2: single and repeated; format: in vivo, human; settings: for α-HTBZ Cmin / (α+β)-HTBZ Cmin / β-HTBZ Cmin: steady state, mean (CV%); for α-HTBZ Cmin: 0-12 h; for Linear regression model slope (zero intercept) / Power regression model α (parameter = α × dose^β) / Power regression model β (exponent of dose): deutetrabenazine fed
# Outline: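 Two groups of 12 healthy subjects over 20 days; the second group dosed ≥7 days after the first. Test compound given at 7.5, 15 and 22.5 mg after a standard meal; non-deuterated reference 25 mg fasted. Single doses on days 1 and 4, ≥72 h apart, with full plasma profiles. Dosing every 12 h from day 7 for 3.5 days, with predose troughs used to confirm steady state. Cmin taken as the minimum over 0–12 h. Power (parameter = α × dose^β) and zero-intercept linear regressions fitted to single-dose AUCinf, steady-state AUC0-12 and Cmax.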
# [5] = format: in vivo, human
# Outline: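 Healthy subjects given 18 mg test compound after a standard meal or after a high-fat meal. For the dose-proportionality arms, doses of 6, 12, 18 and 24 mg were given with a standard meal and compared as dose-normalised parameters. Plasma dihydro metabolites analysed by non-compartmental Cmax, AUC0-t and AUCinf. ANOVA on ln values; geometric mean ratios with 90% CI, back-transformed.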
# tardive dyskinesia = settings: cited from earlier work
# [6] = tested on: chorea in patients with HD; settings: 12 weeks; cited from earlier work
# VMAT2 = settings: cited from earlier work
# [7] = LS geometric mean ratio deutetrabenazine 15 mg fed / tetrabenazine 25 mg fasted
# [8] = deutetrabenazine 15 mg high-fat/high-calorie meal versus fasted
# [9] = deutetrabenazine 15 mg, high-fat/high-calorie meal
# [10] = deutetrabenazine 7.5 mg twice daily fed
# [11] = deutetrabenazine 15 mg twice daily fed
# [12] = deutetrabenazine 22.5 mg twice daily fed
# [13] = total (α+β)-HTBZ AUC0-12 (steady state)
# [14] = total (α+β)-HTBZ AUCinf (single dose)
# [15] = deutetrabenazine 18 mg high-fat/high-calorie meal versus standard meal
# [16] = deutetrabenazine 18 mg, high-fat/high-calorie meal
# [17] = deutetrabenazine 18 mg, standard meal
molecule,measurement,setting,value
[2H]C([2H])([2H])Oc1cc2c(cc1OC([2H])([2H])[2H])C1CC(=O)C(CC(C)C)CN1CC2 (stereo not shown) [Deutetrabenazine],Mean difference in total maximal chorea score compared with placebo treatment,[1],−2.5 unit
same,Mean Unified Huntington's Disease Rating Scale total maximal chorea score,"[1]; weeks 9-12, twice a day, baseline 12.1",7.7
same,Serious AEs,[2],No serious AEs
same,Most frequent AEs reported as possibly drug related,[2]; in vivo,Somnolence and headache
same,Subjects with change from predose in QTc of >30 milliseconds,[2]; in vivo,No subject
same,Subjects with postdose QTc > 450 milliseconds,[2]; in vivo,No subject
same,Tolerability,[2]; single 15 mg (part 1) and single/repeated 7.5-22.5 mg (part 2),well tolerated
same,"Laboratory parameters, vital signs and physical examination",[2],no clinically significant abnormalities
same,Total (α+β)-HTBZ AUC0-t % ratio (90%CI),[3]; [7],126.6 (115.8‐138.4) %
same,Total (α+β)-HTBZ AUCinf % ratio (90%CI),[3]; [7],127.7 (116.7‐139.6) %
same,Total (α+β)-HTBZ Cmax % ratio (90%CI),[3]; [7],51.4 (46.0‐57.4) %
same,α-HTBZ AUCinf % ratio (90%CI),[3]; [7],129.7 (118.1‐142.5) %
same,α-HTBZ Cmax % ratio (90%CI),[3]; [7],49.3 (44.5‐54.7) %
same,β-HTBZ AUC0-t % ratio (90%CI),[3]; [7],117.0 (104.5‐131.1) %
same,β-HTBZ AUCinf % ratio (90%CI),[3]; [7],119.9 (105.5‐136.2) %
same,β-HTBZ Cmax % ratio (90%CI),[3]; [7],55.3 (47.7‐64.2) %
same,Increase of AUCinf of (α+β)-HTBZ with food,[3]; deutetrabenazine 15 mg high-fat meal vs fasted,about 11%
same,Total (α+β)-HTBZ AUC0-t % ratio,[3]; [8],111.5%
same,Total (α+β)-HTBZ AUCinf % ratio,[3]; [8],110.6%
same,Total (α+β)-HTBZ Cmax % ratio,[3]; [8],149.7%
same,Total (α+β)-HTBZ T1/2 % ratio,[3]; [8],75.3%
same,Total (α+β)-HTBZ AUC0-t,[3]; fasted,263 (45) ng·h/mL
same,Total (α+β)-HTBZ AUCinf,[3]; fasted,273 (45) ng·h/mL
same,Total (α+β)-HTBZ Cmax,[3]; fasted,22.5 (36) ng/mL
same,Total (α+β)-HTBZ T1/2,[3]; fasted,9.4 (25) h
same,α-HTBZ AUC0-t,[3]; fasted,185 (25) ng·h/mL
same,α-HTBZ AUCinf,[3]; fasted,196 (24) ng·h/mL
same,α-HTBZ Cmax,[3]; fasted,14.2(34) ng/mL
same,β-HTBZ AUC0-t,[3]; fasted,74.2 (108) ng·h/mL
same,β-HTBZ AUCinf,[3]; fasted,81.4 (105) ng·h/mL
same,β-HTBZ Cmax,[3]; fasted,8.43 (48) ng/mL
same,β-HTBZ T1/2,[3]; fasted,6.6 (56) h
same,Total (α+β)-HTBZ Tmax,[3]; fasted,2.3 (1.0‐8.0) h
same,α-HTBZ Tmax,[3]; fasted,2.5 (1.0‐8.0) h
same,β-HTBZ Tmax,[3]; fasted,2.5 (1.0‐8.0) h
same,Total (α+β)-HTBZ AUC0-t,[3]; fed (high-fat meal),296 (48) ng·h/mL
same,Total (α+β)-HTBZ AUCinf,[3]; fed (high-fat meal),305 (46) ng·h/mL
same,Total (α+β)-HTBZ Cmax,[3]; fed (high-fat meal),33.3 (33) ng/mL
same,Total (α+β)-HTBZ T1/2,[3]; fed (high-fat meal),7.0 (23) h
same,α-HTBZ AUC0-t,[3]; fed (high-fat meal),207 (30) ng·h/mL
same,α-HTBZ AUCinf,[3]; fed (high-fat meal),217 (29) ng·h/mL
same,α-HTBZ Cmax,[3]; fed (high-fat meal),20.8 (27) ng/mL
same,β-HTBZ AUC0-t,[3]; fed (high-fat meal),85.6 (102) ng·h/mL
same,β-HTBZ AUCinf,[3]; fed (high-fat meal),102 (92) ng·h/mL
same,β-HTBZ Cmax,[3]; fed (high-fat meal),12.7 (50) ng/mL
same,β-HTBZ T1/2,[3]; fed (high-fat meal),4.6 (63) h
same,Total (α+β)-HTBZ Tmax,[3]; fed (high-fat meal),6.0 (1.5‐8.0) h
same,α-HTBZ Tmax,[3]; fed (high-fat meal),6.0 (1.0‐8.0) h
same,β-HTBZ Tmax,[3]; fed (high-fat meal),6.0 (1.5‐8.0) h
same,"Total (α+β)-HTBZ AUC0-t, LS mean","[3]; deutetrabenazine 15 mg, fasted",244.6 ng·h/mL
same,"Total (α+β)-HTBZ AUCinf, LS mean","[3]; deutetrabenazine 15 mg, fasted",254.9 ng·h/mL
same,"Total (α+β)-HTBZ Cmax, LS mean","[3]; deutetrabenazine 15 mg, fasted",21.2 ng/mL
same,"Total (α+β)-HTBZ AUC0-t, LS mean",[3]; [9],272.8 ng·h/mL
same,"Total (α+β)-HTBZ AUCinf, LS mean",[3]; [9],282.0 ng·h/mL
same,"Total (α+β)-HTBZ Cmax, LS mean",[3]; [9],31.7 ng/mL
same,"Total (α+β)-HTBZ T1/2, LS mean",[3]; [9],6.8 h
same,"Effect of food on exposure to total (α+β)-HTBZ, as measured by AUC",[3]; deutetrabenazine fed vs fasted,no effect
same,Plasma concentrations of the parent compound,[3],near or at the LLOQ
same,α-HTBZ Cmin,[4]; [10],7.2 (41) ng/mL
same,(α+β)-HTBZ Cmin,[4]; [10],10.1 (48) ng/mL
same,β-HTBZ Cmin,[4]; [10],2.8 (71) ng/mL
same,α-HTBZ Cmin,[4]; [11],15.6 (37) ng/mL
same,(α+β)-HTBZ Cmin,[4]; [11],21.1 (41) ng/mL
same,β-HTBZ Cmin,[4]; [11],5.5 (54) ng/mL
same,α-HTBZ Cmin,[4]; [12],26.3 (40) ng/mL
same,(α+β)-HTBZ Cmin,[4]; [12],39.5 (59) ng/mL
same,β-HTBZ Cmin,[4]; [12],13.1 (102) ng/mL
same,Exposure to β-HTBZ relative to α-HTBZ,[4]; single-dose and repeated deutetrabenazine administration,approximately one‐third
same,Linear regression model slope (zero intercept),[4]; [13],32.4
same,Power regression model α (parameter = α × dose^β),[4]; [13],17.8
same,Power regression model β (exponent of dose),[4]; [13],1.2
same,Linear regression model slope (zero intercept),[4]; [14],26.9
same,Power regression model α (parameter = α × dose^β),[4]; [14],17.0
same,Power regression model β (exponent of dose),[4]; [14],1.1
same,Total (α+β)-HTBZ AUC0-t % ratio,[5]; [15],107.0%
same,Total (α+β)-HTBZ AUCinf % ratio,[5]; [15],106.4%
same,Total (α+β)-HTBZ Cmax % ratio,[5]; [15],104.2%
same,Total (α+β)-HTBZ T1/2 % ratio,[5]; [15],101.8%
same,"Total (α+β)-HTBZ AUC0-t, LS mean",[5]; [16],408 ng·h/mL
same,"Total (α+β)-HTBZ AUCinf, LS mean",[5]; [16],419 ng·h/mL
same,"Total (α+β)-HTBZ Cmax, LS mean",[5]; [16],48.4 ng/mL
same,"Total (α+β)-HTBZ AUC0-t, LS mean",[5]; [17],382 ng·h/mL
same,"Total (α+β)-HTBZ AUCinf, LS mean",[5]; [17],394 ng·h/mL
same,"Total (α+β)-HTBZ Cmax, LS mean",[5]; [17],46.5 ng/mL
same,"Total (α+β)-HTBZ T1/2, LS mean",[5]; [17],9.7 h
same,Change in the Abnormal Involuntary Movement Scale scores,tardive dyskinesia,significantly reduced TD
"COc1cc2c(cc1OC)C1CC(=O)C(CC(C)C)CN1CC2 (stereo not shown) [Tetrabenazine, reference compound]",Serious AEs,[2],One serious AE of vessel puncture‐site reaction
same,Subjects with change from predose in QTc of >30 milliseconds,[2]; in vivo,No subject
same,Subjects with postdose QTc > 450 milliseconds,[2]; in vivo,No subject
same,"Laboratory parameters, vital signs and physical examination",[2],no clinically significant abnormalities
same,Plasma concentrations of the parent compound,[3],near or at the LLOQ
same,Chorea severity compared with placebo-treated patients,[6],significantly reduced chorea severity
"COc1cc2c(cc1OC)[C@H]1C[C@H](O)[C@H](CC(C)C)CN1CC2 [β‐HTBZ, β‐dihydrotetrabenazine]",Inhibition of VMAT2,VMAT2,potent inhibitors
α‐dihydrotetrabenazine [α‐HTBZ],Inhibition of VMAT2,VMAT2,potent inhibitors

# — paper PMC8246815 (Clinical Pharmacology in Drug Development, 2020)
